Calls of active or inactive are those of the source. The calls are words filed in the database; no cut-off is given here.

The record followed here is ChEMBL document CHEMBL4765369, “Optimal linker length for small molecule PROTACs that selectively target p38α and p38β for degradation” (Eur J Med Chem, 2020).

Data set [1] concerns the target T1, Protein cereblon/Mitogen-activated protein kinase 14 (Homo sapiens, UniProt Q16539+Q96SW2). The experiment in a line: Protac activity at CRBN/p38alpha in human T47D cells assessed as p38alpha degradation at 10 uM measured after 24 hrs by immunoblotting analysis. The data set is classed as cell-based. The procedure, abridged:
(§1)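 BBL358 or T47D cells given compound 10 µM for 24 h. RIPA lysates run on SDS-PAGE and immunoblotted for p38α. Odyssey infrared band intensities give p38α/tubulin ratio, normalised to untreated cells and reported as % degradation. Mean ±SEM with n=2 or more (one set: n=2 BBL358, n=1 T47D).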
Target sequence in this assay (Q16539 2-360 limits assumed): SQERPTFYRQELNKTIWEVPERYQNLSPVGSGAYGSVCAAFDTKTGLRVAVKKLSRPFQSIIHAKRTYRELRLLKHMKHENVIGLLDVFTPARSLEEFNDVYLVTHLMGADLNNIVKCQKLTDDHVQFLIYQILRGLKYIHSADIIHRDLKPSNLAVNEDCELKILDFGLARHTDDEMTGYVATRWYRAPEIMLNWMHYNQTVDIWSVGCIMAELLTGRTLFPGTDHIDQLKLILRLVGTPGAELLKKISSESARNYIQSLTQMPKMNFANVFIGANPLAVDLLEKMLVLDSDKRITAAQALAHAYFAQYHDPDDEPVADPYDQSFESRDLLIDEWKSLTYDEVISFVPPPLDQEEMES
Target sequence in this assay (Q96SW2 whole entry partner): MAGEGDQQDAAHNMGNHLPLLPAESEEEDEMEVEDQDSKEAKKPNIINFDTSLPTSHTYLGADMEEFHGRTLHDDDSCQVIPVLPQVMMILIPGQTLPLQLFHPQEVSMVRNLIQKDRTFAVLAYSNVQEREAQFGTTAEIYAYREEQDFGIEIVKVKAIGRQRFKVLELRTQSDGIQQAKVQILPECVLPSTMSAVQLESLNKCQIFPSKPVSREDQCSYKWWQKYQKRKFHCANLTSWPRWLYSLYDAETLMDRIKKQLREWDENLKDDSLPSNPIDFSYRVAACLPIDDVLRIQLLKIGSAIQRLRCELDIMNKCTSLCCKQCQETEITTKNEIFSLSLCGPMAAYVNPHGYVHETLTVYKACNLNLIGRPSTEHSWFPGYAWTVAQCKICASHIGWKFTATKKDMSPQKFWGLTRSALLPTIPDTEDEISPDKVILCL

Data set [2] deals with T1, Protein cereblon/Mitogen-activated protein kinase 14. Nature of the data set: Protac activity at CRBN/p38alpha in human BBL358 cells assessed as p38alpha degradation at 10 uM measured after 24 hrs by immunoblotting analysis. The data set is classed as cell-based. The method, boiled down: as §1
On the technique in general: A western blot detects proteins with antibodies after separation by electrophoresis.
Target sequence in this assay (Q16539 2-360 limits assumed): as the sequence (Q16539 2-360 limits assumed) above
Target sequence in this assay (Q96SW2 whole entry partner): as the sequence (Q96SW2 whole entry partner) above

Data set [3] can be described thus: Induction of change in p38alpha protein expression in human MDA-MB-231 cells at 1 uM incubated for 16 hrs by mass spectrometry based proteomic analysis. The note with it: mda-mb-231, 16 h. The data set is classed as cell-based. The method, boiled down:
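MDA-MB-231 cells SILAC-labelled to ≥95% in arginine/lysine-free DMEM-F12 with 2% dialysed FBS; heavy cells got compound, light cells got DMSO, 16 h. Lysis in 4% SDS, 0.1 M DTT, Tris pH 7.6; FASP trypsin digestion overnight at 37 °C; nano-LC C18 MS/MS with 300 min run; protein-level heavy/light change.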

In data set [4] the target is T2, Protein cereblon/Mitogen-activated protein kinase 11 (Homo sapiens, UniProt Q15759+Q96SW2). Nature of the data set: Protac activity at CRBN/p38beta in human MDA-MB-231 cells assessed as p38beta degradation at 1 uM measured after 24 hrs by immunoblotting analysis. The data set is classed as cell-based.
Target sequence in this assay (Q15759 whole entry): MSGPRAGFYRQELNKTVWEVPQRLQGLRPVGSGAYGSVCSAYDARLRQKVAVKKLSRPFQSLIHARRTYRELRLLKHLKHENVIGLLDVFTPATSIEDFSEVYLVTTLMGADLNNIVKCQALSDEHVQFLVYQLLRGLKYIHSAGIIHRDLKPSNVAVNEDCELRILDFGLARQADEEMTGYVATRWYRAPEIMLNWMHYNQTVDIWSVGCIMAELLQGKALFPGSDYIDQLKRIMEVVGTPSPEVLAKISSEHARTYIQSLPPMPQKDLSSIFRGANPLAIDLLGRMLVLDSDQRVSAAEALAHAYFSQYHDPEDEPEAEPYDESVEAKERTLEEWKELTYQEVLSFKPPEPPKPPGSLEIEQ
Target sequence in this assay (Q96SW2 whole entry): as the sequence (Q96SW2 whole entry partner) above
The target in data set [5] is T1, Protein cereblon/Mitogen-activated protein kinase 14. Nature of the data set: Protac activity at CRBN/p38alpha in human MDA-MB-231 cells assessed as reduction in UV-induced MK2 phosphorylation at 1 uM after 24 hrs by immunoblotting analysis. The data set is classed as cell-based. The method, boiled down:
(§2)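 MDA-MB-231 cells pre-incubated with compound, then p38α pathway stimulated with UV at 30 J/m2; PH797804 reference at 2 µM. Lysates immunoblotted for phospho-MK2. Cells grown in DMEM with 10% FBS at 37 °C, 5% CO2.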
Target sequence in this assay (Q16539 2-360 limits assumed): as the sequence (Q16539 2-360 limits assumed) above
Target sequence in this assay (Q96SW2 whole entry partner): as the sequence (Q96SW2 whole entry partner) above

Data set [6] shares this target. The experiment in a line: Protac activity at CRBN/p38alpha in […] cells assessed as p38alpha degradation at 1 uM measured after 24 hrs by immunoblotting analysis. The data set is classed as cell-based.
Target sequence in this assay (Q16539 2-360 limits assumed): as the sequence (Q16539 2-360 limits assumed) above
Target sequence in this assay (Q96SW2 whole entry partner): as the sequence (Q96SW2 whole entry partner) above
Data set [7] is described as follows: Protac activity at CRBN/p38alpha in mouse bone marrow derived macrophages assessed as p38alpha degradation at 1 uM measured after 24 hrs by immunoblotting analysis. The note with it: Macrophage.
The target of data set [8] is T2, Protein cereblon/Mitogen-activated protein kinase 11. Nature of the data set: Protac activity at CRBN/p38beta in human T47D cells assessed as p38beta degradation at 1 uM measured after 24 hrs by immunoblotting analysis. The data set is classed as cell-based.
Target sequence in this assay (Q15759 whole entry): as the sequence (Q15759 whole entry) above
Target sequence in this assay (Q96SW2 whole entry): as the sequence (Q96SW2 whole entry partner) above
The target is the same in data set [9]. Nature of the data set: Protac activity at CRBN/p38beta in human retina epithelial cells assessed as p38beta degradation at 1 uM measured after 24 hrs by immunoblotting analysis. The data set is classed as tissue-based. The note with it: Epithelial cell.
Target sequence in this assay (Q15759 whole entry, looked up): as the sequence (Q15759 whole entry) above
Target sequence in this assay (Q96SW2 whole entry, looked up): as the sequence (Q96SW2 whole entry partner) above
In data set [10] the target is T1, Protein cereblon/Mitogen-activated protein kinase 14. The experiment in a line: Protac activity at CRBN/p38alpha in human MDA-MB-231 cells assessed as reduction in UV-induced MK2 phosphorylation at 1 uM after 48 hrs by immunoblotting analysis. The data set is classed as cell-based. The procedure, abridged: as §2
Target sequence in this assay (Q16539 2-360 limits assumed): as the sequence (Q16539 2-360 limits assumed) above
Target sequence in this assay (Q96SW2 whole entry partner): as the sequence (Q96SW2 whole entry partner) above
For data set [11] the target is unchanged. The experiment in a line: Protac activity at CRBN/p38alpha in human MDA-MB-231 cells assessed as p38alpha degradation measured after 24 hrs by immunoblotting analysis. The data set is classed as cell-based. The procedure, abridged:
(§3)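 T47D and MDA-MB-231 cells treated with a concentration series for 24 h; lysates immunoblotted for p38α. p38α/tubulin band ratio normalised to untreated cells; DC50 (conc. giving 50% degradation) fitted from biological duplicates.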
Target sequence in this assay (Q16539 whole entry): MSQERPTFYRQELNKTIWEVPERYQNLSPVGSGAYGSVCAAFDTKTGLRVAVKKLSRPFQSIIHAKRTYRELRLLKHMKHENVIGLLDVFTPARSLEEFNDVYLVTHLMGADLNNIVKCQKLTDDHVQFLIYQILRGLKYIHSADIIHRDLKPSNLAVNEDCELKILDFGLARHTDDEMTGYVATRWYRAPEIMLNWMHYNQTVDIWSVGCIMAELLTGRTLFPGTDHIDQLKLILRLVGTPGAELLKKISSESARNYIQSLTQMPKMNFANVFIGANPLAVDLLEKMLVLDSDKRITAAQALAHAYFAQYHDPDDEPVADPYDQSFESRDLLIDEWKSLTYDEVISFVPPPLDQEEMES
Target sequence in this assay (Q96SW2 whole entry): as the sequence (Q96SW2 whole entry partner) above

Data set [12] shares this target. The experiment in a line: Protac activity at CRBN/p38alpha in human T47D cells assessed as p38alpha degradation measured after 24 hrs by immunoblotting analysis. The data set is classed as cell-based. The method, boiled down: as §3
Target sequence in this assay (Q16539 whole entry): as the sequence (Q16539 whole entry) above
Target sequence in this assay (Q96SW2 whole entry): as the sequence (Q96SW2 whole entry partner) above
In data set [13] the target is T2, Protein cereblon/Mitogen-activated protein kinase 11. The experiment in a line: Protac activity at CRBN/p38beta in […] cells assessed as p38beta degradation at 1 uM measured after 24 hrs by immunoblotting analysis. The data set is classed as cell-based.
Target sequence in this assay (Q15759 whole entry, looked up): as the sequence (Q15759 whole entry) above
Target sequence in this assay (Q96SW2 whole entry, looked up): as the sequence (Q96SW2 whole entry partner) above
The nature of data set [14]: Protac activity at CRBN/p38beta in mouse bone marrow derived macrophages assessed as p38beta degradation at 1 uM measured after 24 hrs by immunoblotting analysis. As to conditions: Macrophage.
Data set [15] concerns the target T1, Protein cereblon/Mitogen-activated protein kinase 14. The experiment in a line: Protac activity at CRBN/p38alpha in human retina epithelial cells assessed as p38alpha degradation at 1 uM measured after 24 hrs by immunoblotting analysis. As to conditions: Epithelial cell. The data set is classed as tissue-based.
Target sequence in this assay (Q16539 2-360 limits assumed): as the sequence (Q16539 2-360 limits assumed) above
Target sequence in this assay (Q96SW2 whole entry partner): as the sequence (Q96SW2 whole entry partner) above
For data set [16] the target is unchanged. Nature of the data set: Protac activity at CRBN/p38alpha in human T47D cells assessed as p38alpha degradation at 1 uM measured after 24 hrs by immunoblotting analysis. The data set is classed as cell-based. The method, boiled down: (§4)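 MDA-MB-231 and T47D cells exposed 24 h to 1 µM; N-methylated imide analogues tested alongside. RIPA lysates immunoblotted for p38α, intensities quantified from infrared imaging.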

Data set [17] has the same target. Nature of the data set: Protac activity at CRBN/p38alpha in human MDA-MB-231 cells assessed as p38alpha degradation at 1 uM measured after 24 hrs by immunoblotting analysis. The data set is classed as cell-based. The procedure, abridged:
as §4

Consider `Cc1ccc(C(=O)NCCCc2cn(CCCC(=O)NCCCCNc3cccc4c3C(=O)N(C3CCC(=O)NC3=O)C4=O)nn2)cc1-n1c(C)cc(OCc2ccc(F)cc2F)c(Br)c1=O` (centres undefined), for which the values for the Activity in data set [1] and in data set [2] were 91% and 84%, respectively.

As to `Cc1ccc(C(=O)NCCCCNC(=O)c2ccc3c(c2)C(=O)N(C2CCC(=O)NC2=O)C3=O)cc1-n1c(C)cc(OCc2ccc(F)cc2F)c(Br)c1=O` (centres undefined), in data set [2], the Activity came to 40%.

`Cc1ccc(C(=O)NCCCCc2cn(CCCC(=O)NCCCCCCNc3cccc4c3C(=O)N(C3CCC(=O)NC3=O)C4=O)nn2)cc1-n1c(C)cc(OCc2ccc(F)cc2F)c(Br)c1=O` (centres undefined): the Activity amounted to 47% in data set [1] and 67% in data set [2].

Turning to `Cc1ccc(C(=O)NCCCCc2cn(CC[C@H](N)C(=O)NCCCCNc3cccc4c3C(=O)N(C3CCC(=O)NC3=O)C4=O)nn2)cc1-n1c(C)cc(OCc2ccc(F)cc2F)c(Br)c1=O` (some centres undefined), in [1], the Activity came out at 4%.

Consider `Cc1ccc(C(=O)NCCCCc2cn(CCCC(=O)NCCCCCNc3cccc4c3C(=O)N(C3CCC(=O)NC3=O)C4=O)nn2)cc1-n1c(C)cc(OCc2ccc(F)cc2F)c(Br)c1=O` (centres undefined), for which the Activity in [1] was 82%; in data set [2] it was 77%.

With `Cc1ccc(C(=O)NCCc2cn(CCCC(=O)NCCNc3cccc4c3C(=O)N(C3CCC(=O)NC3=O)C4=O)nn2)cc1-n1c(C)cc(OCc2ccc(F)cc2F)c(Br)c1=O` (centres undefined), in data set [1], the Activity came to 8%.

For `Cc1ccc(C(=O)NCCCCc2cn(CC[C@H](NC(=O)OC(C)(C)C)C(=O)NCCCCNc3cccc4c3C(=O)N(C3CCC(=O)NC3=O)C4=O)nn2)cc1-n1c(C)cc(OCc2ccc(F)cc2F)c(Br)c1=O` (some centres undefined), the Activity is 93% in data set [1] and 81% in [2].

With `Cc1ccc(C(=O)NCCCCc2cn(CCCC(=O)NCCCCNc3cccc4c3C(=O)N(C3CCC(=O)NC3=O)C4=O)nn2)cc1-n1c(C)cc(OCc2ccc(F)cc2F)c(Br)c1=O` (centres undefined), the figures for the Activity result in data set [3], in data set [1] and in [2] were “Active”, 89% and 84%, respectively. Also, the 50% degradation concentration (DC50) in data set [4] turned out to be 48.9 nM; in [8], 48.5 nM; in [11], 27.2 nM; in data set [12], 24 nM. Moreover, the outcome in data set [5], in data set [6], in data set [7], in [9], in [10] and in data set [13] was Active. In addition, the outcome in data set [14] and in data set [15] was Active.

As to `Cc1ccc(C(=O)NCCOCCOCCNc2cccc3c2C(=O)N(C2CCC(=O)NC2=O)C3=O)cc1-n1c(C)cc(OCc2ccc(F)cc2F)c(Br)c1=O` (centres undefined), the Activity in data set [2] is 60%.

As for `Cc1ccc(C(=O)NCCOCCOCCNC(=O)c2ccc3c(c2)C(=O)N(C2CCC(=O)NC2=O)C3=O)cc1-n1c(C)cc(OCc2ccc(F)cc2F)c(Br)c1=O` (centres undefined), the Activity in [2] came out at 55%.

For the compound `Cc1ccc(C(=O)NCCCCc2cn(CCCC(=O)NCCOCCOCCNc3cccc4c3C(=O)N(C3CCC(=O)NC3=O)C4=O)nn2)cc1-n1c(C)cc(OCc2ccc(F)cc2F)c(Br)c1=O` (centres undefined), the Activity is 85% in data set [1] and 79% in [2].

As for `Cc1ccc(C(=O)NCCCCc2cn(CCCC(=O)NCCOCCOCCNc3cccc4c3C(=O)N(C3CCC(=O)N(Cc5ccccc5[N+](=O)[O-])C3=O)C4=O)nn2)cc1-n1c(C)cc(OCc2ccc(F)cc2F)c(Br)c1=O` (centres undefined), the results for the Activity in [1] and in data set [2] were 20% and 3%, respectively.

`Cc1ccc(C(=O)NCCCCc2cn(CCCC(=O)NCCCCNc3cccc4c3C(=O)N(C3CCC(=O)N(C)C3=O)C4=O)nn2)cc1-n1c(C)cc(OCc2ccc(F)cc2F)c(Br)c1=O` (centres undefined): the outcome in [5], in data set [16] and in data set [17] was inactive.

Consider `Cc1ccc(C(=O)NCCCCc2cn(CCCC(=O)NCCOCCOCCNC(=O)c3ccc4c(c3)C(=O)N(C3CCC(=O)N(Cc5ccccc5[N+](=O)[O-])C3=O)C4=O)nn2)cc1-n1c(C)cc(OCc2ccc(F)cc2F)c(Br)c1=O` (centres undefined), for which the Activity in [1] is 76%; in data set [2], 0.5%.

`Cc1ccc(C(=O)NCCCCc2cn(CCCC(=O)NCCNc3cccc4c3C(=O)N(C3CCC(=O)NC3=O)C4=O)nn2)cc1-n1c(C)cc(OCc2ccc(F)cc2F)c(Br)c1=O` (centres undefined): the Activity was determined as 40% in data set [1] and 12% in data set [2].

In the case of `C=C1c2cccc(NCCCCCNC(=O)CCCn3cc(CCCCNC(=O)c4ccc(C)c(-n5c(C)cc(OCc6ccc(F)cc6F)c(Br)c5=O)c4)nn3)c2C(=O)N1C1CCC(=O)NC1=O` (centres undefined), the Activity in data set [1] is 16%; in [2], 47%.

With `Cc1ccc(C(=O)NCCc2cn(CCCC(=O)NCCCNc3cccc4c3C(=O)N(C3CCC(=O)NC3=O)C4=O)nn2)cc1-n1c(C)cc(OCc2ccc(F)cc2F)c(Br)c1=O` (centres undefined), the figures for the Activity in data set [1] and in data set [2] were 42% and 36%, respectively.

As to `Cc1ccc(C(=O)NCCCCc2cn(CCOCCOCCOCCOCCNc3cccc4c3C(=O)N(C3CCC(=O)NC3=O)C4=O)nn2)cc1-n1c(C)cc(OCc2ccc(F)cc2F)c(Br)c1=O` (centres undefined), the figures for the Activity in data set [1] and in data set [2] were 41% and 92%, respectively.

With `Cc1ccc(C(=O)NCCc2cn(CCCC(=O)NCCCCNc3cccc4c3C(=O)N(C3CCC(=O)NC3=O)C4=O)nn2)cc1-n1c(C)cc(OCc2ccc(F)cc2F)c(Br)c1=O` (centres undefined), the Activity came to 25% in data set [1] and 40% in data set [2].

Consider `Cc1ccc(C(=O)NCCCCNc2cccc3c2C(=O)N(C2CCC(=O)NC2=O)C3=O)cc1-n1c(C)cc(OCc2ccc(F)cc2F)c(Br)c1=O` (centres undefined), for which, in [2], the Activity was 8%.

Take `Cc1ccc(C(=O)NCCCc2cn(CCCC(=O)NCCCNc3cccc4c3C(=O)N(C3CCC(=O)NC3=O)C4=O)nn2)cc1-n1c(C)cc(OCc2ccc(F)cc2F)c(Br)c1=O` (centres undefined): the Activity in data set [1] turned out to be 68%; in [2], 60%.

Regarding `Cc1ccc(C(=O)NCCOCCOCCOCCOCCOCCOCCNc2cccc3c2C(=O)N(C2CCC(=O)NC2=O)C3=O)cc1-n1c(C)cc(OCc2ccc(F)cc2F)c(Br)c1=O` (centres undefined), the Activity in data set [1] was determined as 20%; in data set [2], 82%.

Take `C=C1c2cccc(NCCCCCCNC(=O)CCCn3cc(CCCCNC(=O)c4ccc(C)c(-n5c(C)cc(OCc6ccc(F)cc6F)c(Br)c5=O)c4)nn3)c2C(=O)N1C1CCC(=O)N(C)C1=O` (centres undefined): the outcome in data set [5], in data set [16] and in [17] was inactive.

Regarding `Cc1ccc(C(=O)NCCCCc2cn(CCOCCOCCOCCNc3cccc4c3C(=O)N(C3CCC(=O)NC3=O)C4=O)nn2)cc1-n1c(C)cc(OCc2ccc(F)cc2F)c(Br)c1=O` (centres undefined), the Activity in data set [1] was 26%; in data set [2] it was 78%.

Take `Cc1ccc(C(=O)NCCCCc2cn(CCCC(=O)NCCCNc3cccc4c3C(=O)N(C3CCC(=O)NC3=O)C4=O)nn2)cc1-n1c(C)cc(OCc2ccc(F)cc2F)c(Br)c1=O` (centres undefined): the Activity worked out at 87% in data set [1] and 74% in [2].

What is called DC50 is the midpoint of the concentration-degradation curve.
